We go through 43 compounds from ChEMBL document CHEMBL3600355, “The importance of the 6- and 7-positions of tetrahydroisoquinolines as selective antagonists for the orexin 1 receptor” (Bioorg Med Chem, 2015).

Format in all cases: functional, cell-based
Assay [1] deals with T1, Orexin/Hypocretin receptor type 1 (Homo sapiens) (UniProt O43613).
T1 sequence (whole entry): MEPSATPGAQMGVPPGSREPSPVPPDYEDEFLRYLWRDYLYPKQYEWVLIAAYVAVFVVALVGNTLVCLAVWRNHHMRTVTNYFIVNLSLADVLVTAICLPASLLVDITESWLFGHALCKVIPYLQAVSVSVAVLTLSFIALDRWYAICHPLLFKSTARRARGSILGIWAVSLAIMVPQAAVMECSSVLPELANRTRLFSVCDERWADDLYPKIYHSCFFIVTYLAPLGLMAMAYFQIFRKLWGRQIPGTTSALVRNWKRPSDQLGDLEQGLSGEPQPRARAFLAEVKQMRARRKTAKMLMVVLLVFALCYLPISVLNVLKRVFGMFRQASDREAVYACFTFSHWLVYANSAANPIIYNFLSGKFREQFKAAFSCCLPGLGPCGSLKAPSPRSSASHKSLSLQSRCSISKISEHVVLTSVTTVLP
The assay is described as follows: Competitive antagonist activity at human OX1 receptor expressed in CHO-RD-HGA16 cells assessed as inhibition of orexin-A-induced calcium mobilization preincubated for 45 mins followed by orexin-A addition measured every 1.52 secs over 60 secs by calcium 5 dye-based fluorescence assay. Summed up:
(§1)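 Curve-shift assay in human OX1 CHO-RD-HGA16 cells, with antagonist–receptor pre-incubation lengthened to 45 min or 1 hr before orexin A addition. Calcium 5 fluorescence was monitored, and each point is a composite of at least three experiments in duplicate.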
On the technique in general: A change in cytosolic calcium serves as a functional read-out for many receptors and channels.

For assay [2], the target named is T2, Orexin receptor type 2 (Homo sapiens) (UniProt O43614).
T2 sequence (whole entry): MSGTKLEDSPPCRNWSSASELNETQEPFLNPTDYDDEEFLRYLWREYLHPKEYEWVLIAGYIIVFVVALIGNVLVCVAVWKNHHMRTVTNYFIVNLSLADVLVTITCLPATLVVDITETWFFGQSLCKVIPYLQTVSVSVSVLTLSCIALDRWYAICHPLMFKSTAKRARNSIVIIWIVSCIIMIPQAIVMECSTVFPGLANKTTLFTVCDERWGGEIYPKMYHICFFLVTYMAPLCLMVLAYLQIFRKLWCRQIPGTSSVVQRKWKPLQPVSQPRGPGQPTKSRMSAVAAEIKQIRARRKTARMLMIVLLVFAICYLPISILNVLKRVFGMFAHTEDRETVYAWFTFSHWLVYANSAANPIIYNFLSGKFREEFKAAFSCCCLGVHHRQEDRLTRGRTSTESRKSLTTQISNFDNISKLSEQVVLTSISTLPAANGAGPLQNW
The assay is described as follows: Antagonist activity at human OX2 receptor expressed in CHO-RD-HGA16 cells assessed as inhibition of orexin-A-induced calcium mobilization at 10 uM preincubated for 15 mins followed by orexin-A addition measured every 1.52 secs over 60 secs by calcium 5 dye-based fluorescence assay relative to control. Summed up: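 OX2 stable CHO-RD-HGA16 cells, Calcium 5 dye-loaded, were pre-incubated 15 min at 37°C with compound at 10 μM before orexin A addition. Calcium fluorescence was read every 1.52 s for 60 s and percent inhibition of the orexin A response recorded.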

The target in assay [3] is T1, Orexin/Hypocretin receptor type 1 (Homo sapiens). In words: Competitive antagonist activity at human OX1 receptor expressed in CHO-RD-HGA16 cells assessed as inhibition of orexin-A-induced calcium mobilization preincubated for 1 hr followed by orexin-A addition measured every 1.52 secs over 60 secs by calcium 5 dye-based fluorescence assay. Summed up:
as §1

Assay [4] has the same target. The assay is described as follows: Insurmountable antagonist activity at human OX1 receptor expressed in CHO-RD-HGA16 cells assessed as inhibition of orexin-A-induced calcium mobilization preincubated for 15 mins followed by orexin-A addition measured every 1.52 secs over 60 secs by calcium 5 dye-based fluorescence assay. Put shortly: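 Human OX1 or OX2 stable CHO-RD-HGA16 cells were dye-loaded with Calcium 5, then given a single compound concentration for 15 min at 37°C. Orexin A serial dilutions were added at 19 s and fluorescence read every 1.52 s over 60 s. Orexin A EC50 curves were run with and without compound and fitted to a three-parameter logistic. Apparent Ke was taken from the right-shift; three independent experiments in duplicate, N=2 where Ke >10 μM.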

For assay [5] the target is unchanged. In words: Competitive antagonist activity at human OX1 receptor expressed in CHO-RD-HGA16 cells assessed as inhibition of orexin-A-induced calcium mobilization compound treated simultaneous with orexin-A by fluorescence assay. Summed up:
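Antagonist and orexin A were added simultaneously to Calcium 5-loaded human OX1 CHO-RD-HGA16 cells, with calcium mobilization curve-shift measured. Data are composites of at least three experiments in duplicate.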

For assay [6] the target is unchanged. In words: Agonist activity at human OX1 receptor expressed in CHO-RD-HGA16 cells assessed as induction of calcium mobilization at 10 uM measured every 1.52 secs over 60 secs by calcium 5 dye-based fluorescence assay. Summed up: (§2)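 Stable CHO-RD-HGA16 lines overexpressing human OX1 or OX2, plated overnight at 25,000 cells/well, 37°C, 5% CO2. Loaded 45 min with Calcium 5 dye in HBSS/20 mM HEPES/2.5 mM probenecid, pH 7.4. Compound tested alone at 10 μM; fluorescence (ex 485/em 525 nm) read every 1.52 s for 60 s.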

In assay [7] the target is T2, Orexin receptor type 2 (Homo sapiens). The assay is described as follows: Agonist activity at human OX2 receptor expressed in CHO-RD-HGA16 cells assessed as induction of calcium mobilization at 10 uM measured every 1.52 secs over 60 secs by calcium 5 dye-based fluorescence assay. Summed up: as §2

Calls of active or inactive are those of the source. The calls are words filed in the database; no cut-off is given here.

By inhibition is commonly meant the percentage by which the read-out fell short of the control. As for `COc1ccc(CCNc2ccc3c(c2)CCN(CC(=O)NCc2ccccc2)C3Cc2ccc(OC)c(OC)c2)cc1OC` (configuration not stated), in assay [1], the Ke(app) was found to be 2180 nM. Moreover, in assay [2], the inhibition is under 50%. In addition, the inhibition result in assay [3], in assay [4] and in assay [5] was “Active” in each case. On to `CCOC(=O)C(C)Nc1ccc2c(c1)CCN(CC(=O)NCc1ccccc1)C2Cc1ccc(OC)c(OC)c1` (configuration not stated), for which the inhibition in assay [2] was under 50%. `CCCN(C)c1ccc2c(c1)CCN(CC(=O)NCc1ccccc1)C2Cc1ccc(OC)c(OC)c1` (configuration not stated): the inhibition in assay [2] was under 50%. Besides, the outcome in assay [6] and in assay [7] was inactive. Take `COc1ccc(CC2c3ccc(N(C)CC4CC4)cc3CCN2CC(=O)NCc2ccccc2)cc1OC` (configuration not stated): in assay [2], the inhibition was under 50%. As for `CCCCCNc1ccc2c(c1)CCN(CC(=O)NCc1ccccc1)C2Cc1ccc(OC)c(OC)c1` (configuration not stated), the inhibition in assay [2] is under 50%.

For the compound `COc1ccc(CC2c3ccc(N4CCCC4)cc3CCN2CC(=O)NCc2ccccc2)cc1OC` (configuration not stated), the inhibition in assay [2] is under 50%. For the compound `CCOC(=O)CCCOc1ccc2c(c1)CCN(CC(=O)NCc1ccccc1)C2Cc1ccc(OC)c(OC)c1` (configuration not stated), the inhibition entry in assay [1], in assay [4] and in assay [5] was “Active” in each case. Also, in assay [2], the inhibition is under 50%. The Ke(app) in assay [3] was 1000 nM. For the same compound, the result in assay [6] and in assay [7] was inactive. In the case of `COc1ccc(CC2c3ccc(OS(=O)(=O)c4ccccc4)cc3CCN2CC(=O)NCc2ccccc2)cc1OC` (configuration not stated), the inhibition in assay [2] was under 50%. Consider `CCCOc1ccc2c(c1)CCN(CC(=O)NCc1ccccc1)C2Cc1ccc(OC)c(OC)c1` (configuration not stated), for which, in assay [2], the inhibition was under 50%. In the case of `COc1ccc(CC2c3ccc(OC(C)C)cc3CCN2CC(=O)NCc2ccccc2)cc1OC` (configuration not stated), the inhibition in assay [2] is under 50%. The same measure, in the same setting: with `CCCNc1ccc2c(c1)CCN(CC(=O)NCc1ccccc1)C2Cc1ccc(OC)c(OC)c1` (configuration not stated) the figure was under 50%; with `COc1ccc(CC2c3ccc(NC(=O)Nc4ccccc4)cc3CCN2CC(=O)NCc2ccccc2)cc1OC` (configuration not stated), under 50%. On to `CCCN(CCC)c1ccc2c(c1)CCN(CC(=O)NCc1ccccc1)C2Cc1ccc(OC)c(OC)c1` (configuration not stated), for which, in assay [2], the inhibition is under 50%. In the case of `CCOC(=O)CCCCCCNc1ccc2c(c1)CCN(CC(=O)NCc1ccccc1)C2Cc1ccc(OC)c(OC)c1` (configuration not stated), the inhibition in assay [2] is under 50%. Turning to `CCCCCCN(C)c1ccc2c(c1)CCN(CC(=O)NCc1ccccc1)C2Cc1ccc(OC)c(OC)c1` (configuration not stated), the inhibition in assay [2] was under 50%. For `COc1ccc(CC2c3ccc(NCc4ccncc4)cc3CCN2CC(=O)NCc2ccccc2)cc1OC` (configuration not stated), the inhibition in assay [2] is under 50%. On to `COc1ccc(CC2c3ccc(NCCN4CCCCC4)cc3CCN2CC(=O)NCc2ccccc2)cc1OC` (configuration not stated), for which, in assay [2], the inhibition is under 50%. With `COc1ccc(CC2c3ccc(NCCCC(=O)OC(C)(C)C)cc3CCN2CC(=O)NCc2ccccc2)cc1OC` (configuration not stated), the inhibition entry in assay [1], in assay [4] and in assay [5] was “Active” each time. Also, the inhibition in assay [2] is under 50%. The Ke(app) in assay [3] was found to be 1010 nM.

Regarding `CCOC(=O)CNc1ccc2c(c1)CCN(CC(=O)NCc1ccccc1)C2Cc1ccc(OC)c(OC)c1` (configuration not stated), in assay [2], the inhibition is under 50%. Moreover, the result in assay [6] and in assay [7] was inactive. With `COc1ccc(CC2c3ccc(NC(C)C)cc3CCN2CC(=O)NCc2ccccc2)cc1OC` (configuration not stated), the inhibition in assay [2] is under 50%. `COc1ccc(CC2c3ccc(NS(C)(=O)=O)cc3CCN2CC(=O)NCc2ccccc2)cc1OC` (configuration not stated): the inhibition in assay [2] was under 50%. Turning to `CCOC(=O)CCNc1ccc2c(c1)CCN(CC(=O)NCc1ccccc1)C2Cc1ccc(OC)c(OC)c1` (configuration not stated), the inhibition in assay [2] was under 50%. Also, the result in assay [6] and in assay [7] was inactive.

As for `COc1ccc(CC2c3ccc(NC(=O)c4ccccc4)cc3CCN2CC(=O)NCc2ccccc2)cc1OC` (configuration not stated), the inhibition in assay [2] was under 50%. As for `COc1ccc(CC2c3ccc(NCC4CC4)cc3CCN2CC(=O)NCc2ccccc2)cc1OC` (configuration not stated), the inhibition in assay [2] was under 50%. Take `COc1ccc(CC2c3ccc(OCc4ccccc4)cc3CCN2CC(=O)NCc2ccccc2)cc1OC` (configuration not stated): the inhibition in assay [2] was under 50%. For `CCCCCCNc1ccc2c(c1)CCN(CC(=O)NCc1ccccc1)C2Cc1ccc(OC)c(OC)c1` (configuration not stated), the inhibition in assay [2] was under 50%. For the compound `CCOC(=O)CCCNc1ccc2c(c1)CCN(CC(=O)NCc1ccccc1)C2Cc1ccc(OC)c(OC)c1` (configuration not stated), the result in assay [6] and in assay [7] was inactive. Turning to `COc1ccc(CC2c3ccc(NCC(=O)N(C)C)cc3CCN2CC(=O)NCc2ccccc2)cc1OC` (configuration not stated), the inhibition in assay [2] is under 50%. Turning to `COc1ccc(CC2c3ccc(NCCCc4ccccc4)cc3CCN2CC(=O)NCc2ccccc2)cc1OC` (configuration not stated), in assay [2], the inhibition is under 50%. As to `CCCCOc1ccc2c(c1)C(Cc1ccc(OC)c(OC)c1)N(CC(=O)NCc1ccccc1)CC2` (configuration not stated), the inhibition in assay [2] was under 50%. The result in assay [6] and in assay [7] was inactive.

`CCOC(=O)CCCCCCOc1ccc2c(c1)CCN(CC(=O)NCc1ccccc1)C2Cc1ccc(OC)c(OC)c1` (configuration not stated): in assay [2], the inhibition is under 50%. Turning to `COc1ccc2c(c1)C(Cc1ccc(OC)c(OC)c1)N(CC(=O)NCc1ccccc1)CC2` (configuration not stated), the outcome in assay [6] and in assay [7] was inactive. As for `COc1ccc(CC2c3ccc(NCc4ccccc4)cc3CCN2CC(=O)NCc2ccccc2)cc1OC` (configuration not stated), the inhibition in assay [2] is under 50%. The same measure, in the same setting: with `COc1ccc(CC2c3ccc(N(C)Cc4ccccc4)cc3CCN2CC(=O)NCc2ccccc2)cc1OC` (configuration not stated) the figure was under 50%. For `COc1ccc(CC2c3ccc(NCCCCOc4ccccc4)cc3CCN2CC(=O)NCc2ccccc2)cc1OC` (configuration not stated), the inhibition in assay [2] is under 50%. For the compound `COc1ccc(CC2c3ccc(N(C)C)cc3CCN2CC(=O)NCc2ccccc2)cc1OC` (configuration not stated), in assay [2], the inhibition was under 50%. With `COc1ccc(CC2c3ccc(OCC(F)(F)F)cc3CCN2CC(=O)NCc2ccccc2)cc1OC` (configuration not stated), the inhibition in assay [2] was under 50%. Still for that read-out and setting: under `COc1ccc(CC2c3ccc(N4CCCCC4)cc3CCN2CC(=O)NCc2ccccc2)cc1OC` (configuration not stated) stands under 50%.

On to `COc1ccc(CC2c3ccc(NCc4cccnc4)cc3CCN2CC(=O)NCc2ccccc2)cc1OC` (configuration not stated), for which, in assay [2], the inhibition was under 50%. As for `CCCCCCNC(=O)Nc1ccc2c(c1)CCN(CC(=O)NCc1ccccc1)C2Cc1ccc(OC)c(OC)c1` (configuration not stated), in assay [2], the inhibition was under 50%. The same measure, in the same setting: under `COC(=O)CCCCNc1ccc2c(c1)CCN(CC(=O)NCc1ccccc1)C2Cc1ccc(OC)c(OC)c1` (configuration not stated) stands under 50%; under `COc1ccc(CC2c3ccc(NC(C)=O)cc3CCN2CC(=O)NCc2ccccc2)cc1OC` (configuration not stated), under 50%; under `CCCCCN(C)c1ccc2c(c1)CCN(CC(=O)NCc1ccccc1)C2Cc1ccc(OC)c(OC)c1` (configuration not stated), under 50%.
